One assay concerns the target T1, TSGP4 (Ornithodoros kalahariensis, UniProt Q8I9T9).
T1 sequence (Q8I9T9 21-176): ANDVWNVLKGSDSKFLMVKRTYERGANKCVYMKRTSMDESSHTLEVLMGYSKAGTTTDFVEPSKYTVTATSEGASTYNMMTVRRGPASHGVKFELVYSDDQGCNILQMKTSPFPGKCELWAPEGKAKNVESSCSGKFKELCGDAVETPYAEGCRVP
Briefly: isothermal titration calorimetry. It counts as binding. In a few lines: (§1)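 Recombinantly expressed tick salivary lipocalin, checked for quality, in isothermal titration calorimetry on a VP-ITC instrument. Protein at 2 µM titrated against 20 µM lipid-derived ligand (fatty acid, leukotrienes, thromboxane analogues, prostaglandin, PAF) unless otherwise indicated. Stoichiometry (N), KD, ΔH and TΔS fitted per titration; S.E.M. is deviation of the data from the fit.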
In general terms: ITC needs no label: the signal is the heat of the interaction.

The target in the next assay is T2, AM-33 (Argas monolakensis, UniProt Q09JW0).
T2 sequence (Q09JW0 19-179): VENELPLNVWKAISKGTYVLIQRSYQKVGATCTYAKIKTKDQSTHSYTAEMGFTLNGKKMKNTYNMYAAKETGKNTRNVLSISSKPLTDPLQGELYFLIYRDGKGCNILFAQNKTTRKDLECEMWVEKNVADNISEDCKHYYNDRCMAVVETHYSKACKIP
Briefly: isothermal titration calorimetry. It counts as binding. The essentials:
as §1

Some results are limits rather than exact numbers.

Consider five compounds from article PMC2583325 (Insect biochemistry and molecular biology, 2008).

Usually Kd stands for the constant that tells how readily two partners part at equilibrium. Low readings indicate a tighter complex, high ones a looser complex. With `CCCCC/C=C\C[C@@H](O)/C=C/C=C/C=C\[C@@H](O)CCCC(=O)O` [LTB4], the Kd at TSGP4 came out at 1000 ± 476 nM; on AM-33 it was 587 ± 286 nM.

As for `CCCCC/C=C\C\C=C/C=C/C=C/[C@@H](SC[C@H](N)C(=O)NCC(=O)O)[C@@H](O)CCCC(=O)O` [LTD4], the equilibrium dissociation constant (Kd) on TSGP4 and on AM-33 was not above 2 nM throughout.

As to `CCCCC/C=C\C\C=C/C=C/C=C/[C@@H](SC[C@H](NC(=O)CC[C@H](N)C(=O)O)C(=O)NCC(=O)O)[C@@H](O)CCCC(=O)O` [LTC4], the dissociation constant Kd is not above 2 nM at TSGP4 and 2.2 ± 0.4 nM at AM-33.

With `CCCCC/C=C\C/C=C\C/C=C\C/C=C\CCCC(=O)O` [Arachidonic acid], the figures for the Kd at TSGP4 and on AM-33 were 155 ± 43 nM and 613 ± 198 nM, respectively.

For the compound `CCCCC/C=C\C\C=C/C=C/C=C/[C@@H](SC[C@H](N)C(=O)O)[C@@H](O)CCCC(=O)O` [LTE4], the dissociation constant (Kd) on TSGP4 was 10.8 ± 2 nM; at AM-33 it was 68 ± 6.6 nM.
